Data on 16 compounds can be found in ChEMBL document CHEMBL4665880, “Dihydrobenzoxazinone derivatives as aldose reductase inhibitors with antioxidant activity” (Bioorg Med Chem, 2020).

Assay [1] has as its target Aldo-keto reductase family 1 member B1 (Rattus norvegicus, UniProt P07943). The assay can be described thus: Inhibition of rat lens ALR2 using D,L-glyceraldehyde as substrate preincubated for 5 mins at 30 degC followed by substrate addition and measured after 4 mins in presence of NADPH. The assay is classed as tissue-based.
Assay [2] can be described thus: Antioxidant activity assessed as DPPH radical scavenging activity at 100 uM relative to control. The assay is classed as functional. Summed up: (§1)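 DPPH (0.025 mg/mL stock in methanol, 1 mL) mixed with 1.9 mL methanol and 100 µL methanolic compound or Trolox, giving final 100, 10, 5 and 1 µM. Absorbance at 517 nm read after reaching steady state; scavenging % = (1 − (A sample − A blank)/A control)×100, blank being compound in methanol, control DPPH in methanol. Triplicate.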
(The DPPH test is a chemical assay of radical scavenging.)

Assay [3] can be described thus: Antioxidant activity assessed as DPPH radical scavenging activity at 10 uM relative to control. The assay is classed as functional. In short, it runs like this: as §1
Assay [4] can be described thus: Antioxidant activity assessed as DPPH radical scavenging activity at 5 uM relative to control. In kind it is functional. In short, it runs like this:
as §1

Assay [5] in a line: Antioxidant activity assessed as DPPH radical scavenging activity at 1 uM relative to control. The assay is classed as functional. In short, it runs like this:
as §1

For the next assay, the species on record is Rattus norvegicus. Put plainly: Selectivity index, ratio of IC50 for rat kidney ALR1 to IC50 for rat lens ALR2.
Assay [6] deals with Aldo-keto reductase family 1 member A1 (Rattus norvegicus, UniProt P51635). The assay can be described thus: Inhibition of rat kidney ALR1 using […] as substrate preincubated for 4 mins at 37 degC followed by substrate addition and measured after 4 mins in presence of NADPH. In kind it is tissue-based. Summed up: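 Rat kidney enzyme extract with 0.12 mM NADPH, 0.1 M sodium phosphate pH 7.2 and inhibitor in DMSO, preincubated 4 min at 37 °C; reaction started with sodium D-[…] (20 mM stock) and monitored 4 min. Corrected for nonenzymatic NADPH oxidation. Tested 100 µM to 10 nM, three replicates per concentration; IC50 from linear log(dose)–response fit (r² > 0.95).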

Assay [7] in a line: Antioxidant activity assessed as superoxide anion radical scavenging activity incubated for 40 mins by spectrophotometric method. In kind it is functional. In short, it runs like this: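 Incubation at 37 °C for 40 min, then 2 mL chromogenic reagent added; after 10 min standing, absorbance read at 550 nm. Activity (U/µmol) = (A control − A sample)/(A control − A blank) ×150 ÷ sample concentration (µM); control ascorbic acid 150 mg/L, blank distilled water. Triplicate.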

A further assay has as its system Brain. The assay can be described thus: Antioxidant activity in rat brain homogenate assessed as inhibition of FeCl3/ascorbic acid-induced lipid peroxidation by measuring MDA level at 100 uM after 30 mins by thiobarbituric acid based spectrophotometric method relative to control. The assay is classed as functional, tissue-based. Summed up:
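Fresh rat brain homogenized 25% in ice-cold saline, spun 3000 rpm 10 min; supernatant incubated with compound (100 µM), […] at 37 °C for 30 min. MDA measured by TBA kit: boiled 95 °C 40 min, iced, centrifuged, read at 532 nm. Methanol used as control vehicle. Triplicate.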

Aldo-keto reductase family 1 member A1, sequence (P51635 whole entry, looked up): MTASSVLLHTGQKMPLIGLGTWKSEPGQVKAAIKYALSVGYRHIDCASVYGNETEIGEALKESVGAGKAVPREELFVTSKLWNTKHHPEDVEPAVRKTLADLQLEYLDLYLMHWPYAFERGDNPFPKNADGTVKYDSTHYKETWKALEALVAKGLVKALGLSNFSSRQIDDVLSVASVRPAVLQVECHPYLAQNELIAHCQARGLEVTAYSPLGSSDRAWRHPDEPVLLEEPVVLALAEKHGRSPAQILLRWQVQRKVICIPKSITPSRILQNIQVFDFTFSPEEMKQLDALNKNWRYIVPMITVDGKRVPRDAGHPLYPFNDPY

Turning to `O=Cc1ccc(-c2cccc3c2OC(=O)CN3CC(=O)O)cc1`, the IC50 (in general, the point on the concentration scale where inhibition reaches its midpoint) in [1] worked out at 1050 nM.

Turning to `O=C(O)CN1CC(=O)Oc2c(-c3ccccc3)cccc21`, the IC50 in assay [1] turned out to be 3340 nM. Besides, the inhibition (commonly the change of the read-out against control, counted positive when it falls) in [2] is 91.3%; in assay [3], 36.5%; in [4], 13.2%; in assay [5] it was 6.12%.

As for `O=C(O)CN1CC(=O)Oc2c(/C=C/c3ccc(O)cc3)cccc21`, in the assay listed under Rattus norvegicus, the Ratio IC50 amounted to 60.6. For the same compound, the IC50 in [6] worked out at 4990 nM; in [1], 82 nM. Besides, in assay [7], the Activity was 1.07 U/µM. Also, the inhibition with Brain was 81.7%; in assay [2], 93.2%; in assay [3] it was 87.5%; in assay [4], 57.4%; in assay [5] it was 14.7%.

Take `Cc1c(C)c2c(c(C)c1O)CCC(C)(C(=O)O)O2` (stereo not drawn): the Activity in assay [7] stood at 1.13 U/µM. The inhibition with Brain was 75.5%; in [2], 94.6%; in assay [3], 82.6%; in [4], 47.8%; in assay [5] it was 10.2%.

On to `Cc1ccc(/C=C/c2cccc3c2OC(=O)CN3CC(=O)O)cc1`, for which the half-maximal inhibitory concentration (IC50) in [1] amounted to 220 nM.

On to `CC(C)(C)c1ccc(/C=C/c2cccc3c2OC(=O)CN3CC(=O)O)cc1`, for which the Ratio IC50 in the assay listed under Rattus norvegicus was 3.93. Besides, the IC50 in [6] was 669 nM; in assay [1] it was 170 nM.

In the case of `CC(/C=C1\SC(=S)N(CC(=O)O)C1=O)=C\c1ccccc1`, the IC50 in [6] amounted to 1200 nM.

As to `COc1ccc(/C=C/c2cccc3c2OC(=O)CN3CC(=O)O)cc1`, the IC50 in [1] amounted to 208 nM.

Take `O=C(O)CN1CC(=O)Oc2c(/C=C/c3ccccc3)cccc21`: in the assay listed under Rattus norvegicus, the Ratio IC50 turned out to be 9.11. Further, the concentration for half-maximal inhibition (IC50) in assay [6] stood at 2810 nM; in assay [1], 308 nM. Also, the Activity in assay [7] stood at 0.81 U/µM. For the same compound, the inhibition in the assay with Brain worked out at 75.8%; in assay [2] it was 86.5%; in assay [3], 84.2%; in assay [4], 43.6%; in [5], 12%.

Regarding `O=C(O)CN1CC(=O)Oc2c(/C=C/c3ccc(F)cc3)cccc21`, the Ratio IC50 in the assay filed under Rattus norvegicus is 25.7. Moreover, the half-inhibitory concentration (IC50) in assay [6] is 4280 nM; in [1], 167 nM. For the same compound, in [7], the Activity is 0.79 U/µM. The inhibition with Brain is 74.8%; in [2], 92.6%; in assay [3], 90%; in assay [4], 57.1%; in assay [5] it was 12.6%.

For the compound `O=C(O)CN1CC(=O)Oc2c(/C=C/c3ccc([N+](=O)[O-])cc3)cccc21`, the IC50 in assay [1] stood at 262 nM.

Regarding `O=C(O)CN1CC(=O)Oc2ccccc21`, in the assay filed under Rattus norvegicus, the Ratio IC50 was 7.1. Moreover, the concentration for half-maximal inhibition (IC50) in assay [6] was determined as 13700 nM; in assay [1], 1930 nM. The Activity in [7] is 0.73 U/µM. Also, the inhibition with Brain was found to be 72.2%; in assay [2], 92.8%; in assay [3] it was 65.6%; in assay [4] it was 23.1%; in assay [5], 7.17%.

As to `O=C(O)CN1CC(=O)Oc2c(/C=C/c3ccc(C(F)(F)F)cc3)cccc21`, the Ratio IC50 in the assay listed under Rattus norvegicus was determined as 23.7. Further, the IC50 in assay [6] was 3270 nM; in [1] it was 138 nM. In addition, the inhibition was determined as 91.3% in assay [2], 89.2% in [3], 44.3% in [4] and 9.92% in [5].

As for `O=C(O)CN1CC(=O)Oc2c(/C=C/c3ccc(-c4ccccc4)cc3)cccc21`, in [1], the half-inhibitory concentration (IC50) was determined as 281 nM.

As to `COc1cc(/C=C/c2cccc3c2OC(=O)CN3CC(=O)O)ccc1O`, the Ratio IC50 in the assay filed under Rattus norvegicus was 24. Further, the concentration for half-maximal inhibition (IC50) in assay [6] amounted to 4500 nM; in assay [1], 188 nM. Besides, the Activity in assay [7] turned out to be 1.02 U/µM. The inhibition was found to be 80.7% with Brain; 93.1% in assay [2]; 85% in assay [3]; 57.8% in assay [4]; 18.2% in assay [5].

As to `COc1ccc(-c2cccc3c2OC(=O)CN3CC(=O)O)cc1`, in [1], the IC50 came out at 774 nM.
